Screening data as filed in PubChem.
The list is not random: actives were taken first. Their share in the collection is about 3%.
MC4R ag barr – human MC4R agonism via beta-arrestin; P32245; U2OS MC4R beta-arrestin complementation, luminescence; percent of melanotan II response, DMSO zero; activation, % at 8.9 µM; 360,000 tested, 0.98% active;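 active means activation above a per-plate cutoff, the mean activation of sample wells on that plate plus 3 SD, cut at about 8% in these data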
ABHD5-PLIN5 inh – blocks binding of human ABHD5 to perilipin-5; Split G. princeps luciferase complementation, luminescence, 4 h; inhibition, % at 4 µM; 360,000 tested, 0.78% active;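 active means inhibition above the mean inhibition across every tested compound plus 3 SD, cut at about 22% in these data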
Beta2AR agonist – agonists of human beta-2 adrenergic receptor inducing internalization; P07550; Am2.2-beta2AR cells, FAP receptor internalization, flow cytometry; response, % (concentration not given with the values); 340,000 tested, 0.43% active; AID 504454;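 active means response above a set limit, near 3 SD of response in nonfluorescent compounds, cut at about 42% in these data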
Target sequence (P07550 whole entry, looked up): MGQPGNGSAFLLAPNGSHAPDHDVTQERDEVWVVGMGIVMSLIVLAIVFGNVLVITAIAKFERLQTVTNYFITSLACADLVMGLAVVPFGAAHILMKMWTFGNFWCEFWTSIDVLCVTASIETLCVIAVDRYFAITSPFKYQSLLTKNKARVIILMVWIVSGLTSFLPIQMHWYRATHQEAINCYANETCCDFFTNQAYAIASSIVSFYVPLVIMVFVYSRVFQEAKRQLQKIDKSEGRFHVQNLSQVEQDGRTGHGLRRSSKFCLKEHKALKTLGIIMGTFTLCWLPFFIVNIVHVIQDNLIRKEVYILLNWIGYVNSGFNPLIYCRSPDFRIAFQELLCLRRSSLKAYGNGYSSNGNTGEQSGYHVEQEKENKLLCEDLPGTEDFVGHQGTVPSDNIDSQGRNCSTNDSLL
PfGluPho inh – PfG6PD (Plasmodium falciparum) enzyme inhibition. PfGluPho enzyme, NADPH resazurin-diaphorase fluorescence. inhibition, % at 20 µM. 350,000 tested, 0.78% active;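 active means inhibition reaching at least a set limit at 20 µM in the primary screen, cut at about 59% in these data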
MC4R antagonist – blocks human MC4R cAMP signaling; P32245; MC4R-expressing cells, MTII-stimulated cAMP, LANCE TR-FRET; inhibition, % at 6.5 µM; 360,000 tested, 0.48% active; AID 540295;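 active means inhibition above its plate's cutoff, the mean of tested wells on that plate plus 3 SD, cut at about 29% in these data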
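material = U2OS cells stably expressing human melanocortin 4 receptor (MC4R) | also added = Melanotan II challenge | dosing = single nominal compound dose of 6.5 µM | detection = TR-FRET with Eu-cAMP and labeled anti-cAMP, 671 nm | replication = singlicate | timing = compound 30 min, challenge 1 h, detection 1 h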
Large screens that a line does not name were inactive.

COc1ccc2cc(-c3[nH]ncc3CN3C[C@@H]4CCC[C@H]3C4)ccc2c1	ABHD5-PLIN5 inh 22.8
COc1ccc(-c2cc(C(=O)Nc3ccc(C)cc3)no2)cc1	none
Cc1cc(C)c(C(=O)/C=C/c2ccc(C(C)C)cc2)c(=O)[nH]1	ABHD5-PLIN5 inh 37
CCCCCCN1CCN(C2CN(Cc3cn(Cc4cccc(C(F)(F)F)c4)nn3)S(=O)(=O)C2)CC1 (centres undefined)	none (no result: MC4R ag barr, Beta2AR agonist, PfGluPho inh, MC4R antagonist)
O=S1c2ccccc2Oc2ccccc21	none
C#CCOCCOCCOCCNc1nc(N2CCN(C(=O)CCCCCCCCCCNC(=O)[C@H](CO)n3cc(CCCSC)nn3)CC2)nc(N2CCN(C(=O)CCCCCCCCCCNC(=O)[C@H](CCCCN)n3cc(CCO)nn3)CC2)n1	ABHD5-PLIN5 inh 49
C=CCn1c(O)c2ccc(C(=O)N=NC(=O)c3ccc(F)cc3)cc2c1O	none
CNc1cccccc1=S	PfGluPho inh 65.3
CCN1CCN(c2nc(N)c([N+](=O)[O-])c(Nc3ccc(C)c(C)c3)n2)CC1	Beta2AR agonist 62.5
CCOC(=O)c1sc(N)c(C(=O)OC)c1C	none
Cc1cc(C)n(C(=O)CCCCCCCC(=O)n2nc(C)cc2C)n1	none
O=C(CCC(=O)c1cccs1)OCC(=O)c1ccccc1F	none
COc1ccccc1-c1cc(C(=O)Nc2ccccc2SC)no1	MC4R ag barr 8.7
COCCOCCn1c(CCCO)nc2ccccc21	none
COc1cc(F)ccc1-c1cc(C(=O)NCc2ccc(C(F)(F)F)cc2)[nH]n1	none (no result: Beta2AR agonist, PfGluPho inh)
COc1cc2c(OC(C)=O)c3c(c(-c4ccc5c(c4)OCO5)c2cc1OC)C(=O)OC3	Beta2AR agonist 59
Cc1cc(=O)oc2cc(OCC(=O)Nc3ccc(N4CCC(C)CC4)cc3)ccc12	Beta2AR agonist 51.0
O=C(N/N=C/c1cccc([N+](=O)[O-])c1)c1cc[n+](CCO)cc1	Beta2AR agonist 46.3
CCOC(=O)c1c(NC(=O)Cn2nc(C(=O)O)c3ccccc3c2=O)sc(C)c1C	MC4R ag barr 9.0
Cc1ccc(NC(=O)CC2SC3=NCCN3C2=O)cc1 (centres undefined)	ABHD5-PLIN5 inh 22.9
Cc1c(N=C2C=CC(=O)c3ccccc32)c(=O)n(-c2ccccc2)n1C	Beta2AR agonist 43.9, PfGluPho inh 86.3
CC(=O)ONC(=Nc1ccccc1)c1nonc1N	none
Nc1nc(-c2ccccc2)c(N=Nc2cccc3ccccc23)s1	ABHD5-PLIN5 inh 23
Cc1noc(C)c1C(=O)OC(C)C(=O)N(C)c1ccccc1 (centres undefined)	none
CCCCCCn1c(SCC(=O)Nc2cc(C)on2)nc2ccccc2c1=O	MC4R ag barr 12
O=S(=O)(c1ccccc1)n1ccc2cccnc21	none
COc1cc2c(cc1NC(=O)CSc1nnnn1-c1ccccc1)oc1ccccc12	MC4R ag barr 37
CC(=O)Nc1ccc(Nc2nc(C(F)(F)F)nc3c2nnn3Cc2ccccc2Cl)cc1	MC4R ag barr 8.9
COc1ccc(NC(=O)Nc2nnc([C@H]3C[C@H](O)[C@@H](CO)O3)s2)cc1	none (no result: Beta2AR agonist, PfGluPho inh)
COc1ccc(-c2cc(C)no2)cc1S(=O)(=O)N1CCCN(Cc2ccccc2Cl)C1	none
CC(Sc1nc(-c2ccccc2)cc(C(F)(F)F)n1)C(=O)NCc1ccco1 (centres undefined)	none
CCSc1nc2ccccc2n1C(=O)/C=C/c1ccc(OC)c(OC)c1	Beta2AR agonist 42.3
Cc1cc(=O)oc2c(C)c(OC(C)C(=O)Nc3ccc(N4CCC(C)CC4)cc3)ccc12 (centres undefined)	Beta2AR agonist 82.5
Nc1nc(SCC(=O)Nc2ncc(C(F)(F)F)cc2Cl)n[nH]1	none
O=C(NCc1ccco1)c1ccc(-c2ccc3nccn3c2)cc1	ABHD5-PLIN5 inh 22.2 (no result: Beta2AR agonist, PfGluPho inh)
Cc1cccc(OCCNC(=S)NC(=O)c2cncc(Br)c2)c1	MC4R ag barr 9.3
CC(=O)Nc1cccc(OCC(=O)NC(C)c2ccc3ccccc3c2)c1 (centres undefined)	none
O=C(OCn1ncc(Br)c(Br)c1=O)c1ccc(F)cc1	Beta2AR agonist 77.9, MC4R antagonist 47.1
COCCNC(=O)C[C@H]1C[C@H]2c3cc(NS(=O)(=O)c4ccc(F)cc4)ccc3O[C@H]2[C@H](CO)O1	none (no result: Beta2AR agonist)
C#CCOCCOCCOCCNc1nc(N2CCOCC2)nc(N2CCN(C(=O)CCCCCCCCCCNC(=O)[C@@H]([C@H](C)CC)n3cc(CCCCCN)nn3)CC2)n1	ABHD5-PLIN5 inh 27
COc1ccc(C(=O)OCC(=O)Nc2ccc(Cl)cn2)cc1	MC4R ag barr 8.8
COc1ccc(CNC(=O)c2ccc(N3CCOCC3)c([N+](=O)[O-])c2)cc1	none
O=C1N=C(N2CCN(c3ccccc3)CC2)S/C1=C\c1cn[nH]c1-c1ccccc1	MC4R ag barr 8.5
CN(C(=O)CN1CCN(c2ccccc2F)CC1)C1CCCc2ccccc21 (centres undefined)	none
CC(=O)C1=C(O)C(=O)N(c2ccccn2)C1c1ccc(C)cc1 (centres undefined)	none
COc1ccc(-c2cc3ccccc3oc2=O)cc1NC(=S)NC(=O)c1ccc2c(c1)OCCO2	MC4R ag barr 9.4, Beta2AR agonist 42.5
OC(CN1CCN(C(c2ccccc2)c2ccccc2)CC1)c1ccccc1 (centres undefined)	MC4R ag barr 10.0
CC1CC(=O)C(C(C2=C(O)CC(C)CC2=O)c2ccccc2)=C(O)C1 (centres undefined)	ABHD5-PLIN5 inh 23
COC(=O)c1nn(-c2ccc(OC)cc2)c(=O)cc1O	none
CC(=O)Nc1cc(-c2ccc(CO)cc2)cn2c(-c3ccc(F)c(Cl)c3)cnc12	MC4R ag barr 9.1 (no result: Beta2AR agonist, PfGluPho inh)
Cc1ccccc1N=CC1=C(O)c2ccccc2C1=O	none
O=C(COC(=O)/C=C/c1ccc(Cl)cc1)NC1CCCCCC1	Beta2AR agonist 43.6
CCOC(=O)N1CCN(C(=O)CNC(=O)c2ccc(Cl)cc2)CC1	none
Nc1nc(SCc2ccccc2)c2ncn(C3CCCO3)c2n1 (centres undefined)	none
N#Cc1c(N2CCOCC2)nc(-c2ccco2)c2c1CCCC2	ABHD5-PLIN5 inh 23.1
CC(C)OC(=O)c1sc2nc(-c3ccccc3)ccc2c1N	MC4R ag barr 9.5
CC(C)=CCOc1ccc2c(C)c(CCC(=O)N3C[C@H]4C[C@@H](C3)c3cccc(=O)n3C4)c(=O)oc2c1C	none (no result: Beta2AR agonist, PfGluPho inh)
O=C1CCC(/C=C/c2ccccc2)=NN1Cc1ccccc1Cl	Beta2AR agonist 43
Cc1ccc(C(=O)O)cc1-c1ccc(C=C2C(=O)c3ccccc3C2=O)o1	none
O=C(Nc1ccc(Br)cc1F)c1ccc2nsnc2c1	MC4R ag barr 8.8
O=C(/C=C/c1ccccc1Cl)c1ccc(O)cc1	none
Cc1ccc(-c2cc(-c3ccc(F)cc3)c(C#N)c(N)n2)o1	none
COc1ccccc1CCC(=O)Oc1ccc(C#N)cc1OC	none
Cc1sc2ncnc(Nc3ccc(O)cc3)c2c1C	none
Cc1ccc(Cc2cnc(NC(=O)CN3CCOCC3)s2)cc1Cl	none
Cc1cc(Br)cc(Br)c1OCC(=O)NNC(=O)CCC(=O)NCc1ccccc1	none
Cc1ccccc1-n1ncc2c1CC(C)(C)CC2NC(=O)CCCN1CCCC1=O (centres undefined)	none
CCOc1ccc(CN(C)C(=O)c2ccc(NC(=O)CC3SC(N4CCCC4)=NC3=O)cc2)cc1 (centres undefined)	none
COCCNC(=O)C1(C)CCCN(Cc2ccc(Cl)nc2)C1 (centres undefined)	none (no result: Beta2AR agonist, PfGluPho inh)
COc1ccccc1N1C(=O)CC(Sc2n[nH]c(-c3cccc(C)c3)n2)C1=O (centres undefined)	none
NC(=O)CSc1nc2scc(-c3ccc(Cl)cc3)c2c(=O)n1Cc1ccccc1	MC4R ag barr 8.7
